Data taken from ChEMBL document CHEMBL3352559, “Synthesis and pharmacological investigation of aralkyl diamine derivatives as potential triple reuptake inhibitors” (Eur J Med Chem, 2014).

Assays:
[1] = target: Neuromedin-K receptor (Homo sapiens) (UniProt P29371); experiment: Displacement of [3H]-SR142801 from human NK3 receptor at 10 uM relative to control
How it was run: (§1)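 Outsourced CNS panel of 55 receptor binding assays run by Cerep. Compound tested at 10 μM, the default primary-binding concentration, with inhibition expressed relative to control. Inhibition above 50% taken as a significant effect.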

[2] = Ratio of drug level in Sprague-Dawley rat brain to plasma at 0.5 mg/kg iv after 1 hrs; format: ADME, organism-based; design: dose 0.5 mg/kg, route intravenous; conditions: read-out: BPR
[3] = target: Muscarinic acetylcholine receptor M3 (Homo sapiens) (UniProt P20309); experiment: Displacement of [3H]4-DAMP from human muscarinic M3 receptor at 10 uM relative to control; how it was run: as §1
Sequence of Muscarinic acetylcholine receptor M3 (Homo sapiens) (P20309 whole entry, looked up): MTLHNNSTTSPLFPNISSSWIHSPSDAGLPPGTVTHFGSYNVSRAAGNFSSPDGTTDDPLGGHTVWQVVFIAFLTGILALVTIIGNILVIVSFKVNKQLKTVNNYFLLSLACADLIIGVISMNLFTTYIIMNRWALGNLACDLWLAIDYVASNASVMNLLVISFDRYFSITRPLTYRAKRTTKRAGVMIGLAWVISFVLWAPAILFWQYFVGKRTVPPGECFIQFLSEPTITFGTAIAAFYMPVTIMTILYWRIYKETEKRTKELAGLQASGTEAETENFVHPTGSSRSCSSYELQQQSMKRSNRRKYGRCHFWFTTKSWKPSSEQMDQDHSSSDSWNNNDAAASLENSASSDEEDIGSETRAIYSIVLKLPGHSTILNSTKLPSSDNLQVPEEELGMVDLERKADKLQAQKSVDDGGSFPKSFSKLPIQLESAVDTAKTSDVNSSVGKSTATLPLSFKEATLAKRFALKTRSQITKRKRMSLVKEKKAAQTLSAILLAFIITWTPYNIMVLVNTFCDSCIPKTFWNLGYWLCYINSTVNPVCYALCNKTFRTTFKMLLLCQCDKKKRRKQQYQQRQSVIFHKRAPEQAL

Homo sapiens [4] = species: Homo sapiens; experiment: Inhibition of SKca channel (unknown origin) at 10 uM by [125I]apamin binding assay relative to control
How it was run: (§2)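 Outsourced CNS receptor panel (55 binding assays); compound tested at 10 μM in primary radioligand binding; specific binding inhibition expressed relative to control, with >50% inhibition taken as a significant effect.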

[5] = AUC (0 to infinity) in Sprague-Dawley rat at 2 mg/kg, po; format: ADME, organism-based; design: dose 2 mg/kg, route oral, time infinity; conditions: plasma
How it was run: (§3)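 Male SD rats, fasted overnight until 6 h post-dose. PO group received single 2 mg/kg with heparinized blood sampled at 5, 15, 30 min, 1, 2, 4, 8, 24 h. IV group received single 0.5 mg/kg via femoral vein with sampling at 5, 15, 30 min, 1, 2, 4 h. Plasma stored at -40 °C, quantified by LC/MS/MS; 24 rats per group.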

[6] = target: 5-hydroxytryptamine receptor 7 (Homo sapiens) (UniProt P34969); experiment: Displacement of [3H]LSD from human 5-HT7 receptor at 10 uM relative to control; how it was run: as §1
Sequence of 5-hydroxytryptamine receptor 7 (Homo sapiens) (P34969 whole entry): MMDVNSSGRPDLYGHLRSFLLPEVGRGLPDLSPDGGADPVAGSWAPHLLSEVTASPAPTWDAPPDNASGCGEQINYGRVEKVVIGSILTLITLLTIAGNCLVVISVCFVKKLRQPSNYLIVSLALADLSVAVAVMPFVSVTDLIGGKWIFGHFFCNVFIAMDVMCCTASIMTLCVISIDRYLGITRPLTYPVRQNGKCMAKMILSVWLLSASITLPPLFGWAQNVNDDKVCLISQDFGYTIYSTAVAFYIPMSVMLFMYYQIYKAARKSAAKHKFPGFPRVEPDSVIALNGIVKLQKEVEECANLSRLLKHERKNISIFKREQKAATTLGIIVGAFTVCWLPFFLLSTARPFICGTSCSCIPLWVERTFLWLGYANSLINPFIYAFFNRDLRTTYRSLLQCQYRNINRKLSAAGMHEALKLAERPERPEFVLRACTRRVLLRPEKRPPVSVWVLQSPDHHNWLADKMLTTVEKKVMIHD

Salmonella typhimurium [7] = experiment: Mutagenic activity in Salmonella typhimurium TA98 assessed as number of reversion mutation at 3 ug/plate; format: toxicity, organism-based; conditions: salmonella enterica subsp. enterica serovar typhimurium
How it was run: (§4)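 Ames reversion test in Salmonella typhimurium TA98 and TA100, with and without rat liver S9 metabolic activation. Compound was dissolved in DMSO and added at 3–5000 μg/plate. Each dose, vehicle and positive control was plated in triplicate, and revertant colonies were counted.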

Salmonella typhimurium [8] = experiment: Mutagenic activity in Salmonella typhimurium TA100 assessed as number of reversion mutation at 1000 ug/plate; format: toxicity, organism-based; conditions: salmonella enterica subsp. enterica serovar typhimurium; how it was run: as §4
[9] = Drug uptake in Sprague-Dawley rat plasma at 0.5 mg/kg iv after 1 hrs; format: ADME, organism-based; design: dose 0.5 mg/kg, route intravenous
How it was run: (§5)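 Male SD rats, fasted overnight until 6 h post-dose; single 0.5 mg/kg femoral-vein injection; blood drawn into heparin at 5, 15, 30 min, 1, 2 and 4 h; plasma stored at -40 °C; drug levels by LC/MS/MS; noncompartmental parameters.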

[10] = Drug uptake in Sprague-Dawley rat plasma at 0.5 mg/kg iv after 0.08 hrs; format: ADME, organism-based; design: dose 0.5 mg/kg, route intravenous; how it was run: as §5
[11] = target: C-C chemokine receptor type 1 (Homo sapiens) (UniProt P32246); experiment: Displacement of [125I]MIP-1alpha from human CCR1 receptor at 10 uM relative to control; how it was run: as §1
Sequence of C-C chemokine receptor type 1 (Homo sapiens) (P32246 whole entry): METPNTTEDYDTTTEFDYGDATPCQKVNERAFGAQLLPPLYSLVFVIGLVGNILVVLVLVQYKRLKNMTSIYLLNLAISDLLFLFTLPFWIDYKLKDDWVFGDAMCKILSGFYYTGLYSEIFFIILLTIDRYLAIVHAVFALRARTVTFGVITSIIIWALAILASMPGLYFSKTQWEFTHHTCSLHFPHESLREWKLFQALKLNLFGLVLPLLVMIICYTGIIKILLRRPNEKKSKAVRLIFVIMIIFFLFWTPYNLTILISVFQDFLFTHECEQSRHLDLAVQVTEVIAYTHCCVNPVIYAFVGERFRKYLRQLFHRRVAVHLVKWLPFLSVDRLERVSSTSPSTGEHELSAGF

Homo sapiens [12] = species: Homo sapiens; experiment: Inhibition of Na+ channel (unknown origin) at 10 uM by [3H]batrachotoxinin binding assay relative to control
How it was run: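 Radioligand binding was run at a contract laboratory as part of a 55-target CNS receptor panel. Test concentration was 10 μM. Inhibition of specific binding was expressed relative to control, and inhibition greater than 50% was taken as significant.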

[13] = target: Nociceptin receptor (Homo sapiens) (UniProt P41146); experiment: Displacement of [3H] nociceptin from human ORL1 receptor at 10 uM relative to control; how it was run: as §1
[14] = Ratio of drug level in Sprague-Dawley rat brain to plasma at 0.5 mg/kg iv after 0.25 hrs; format: ADME, organism-based; design: dose 0.5 mg/kg, route intravenous; conditions: read-out: BPR
[15] = target: Beta-2 adrenergic receptor (Homo sapiens) (UniProt P07550); experiment: Displacement of [3H]CGP-12177 from human beta2-adrenergic receptor at 10 uM relative to control; how it was run: as §1
Sequence of Beta-2 adrenergic receptor (Homo sapiens) (P07550 whole entry, looked up): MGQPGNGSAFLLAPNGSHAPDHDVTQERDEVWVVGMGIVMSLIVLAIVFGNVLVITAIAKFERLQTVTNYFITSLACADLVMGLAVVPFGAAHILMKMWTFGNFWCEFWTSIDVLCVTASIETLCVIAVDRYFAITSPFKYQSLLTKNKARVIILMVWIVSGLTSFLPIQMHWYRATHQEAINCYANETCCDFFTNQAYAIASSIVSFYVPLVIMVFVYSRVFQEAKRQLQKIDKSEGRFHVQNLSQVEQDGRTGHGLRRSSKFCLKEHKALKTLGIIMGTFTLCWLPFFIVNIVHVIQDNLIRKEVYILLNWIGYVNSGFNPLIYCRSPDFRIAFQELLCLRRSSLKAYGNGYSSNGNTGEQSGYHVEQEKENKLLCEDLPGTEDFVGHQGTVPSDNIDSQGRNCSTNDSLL

[16] = target: Beta-1 adrenergic receptor (Homo sapiens) (UniProt P08588); experiment: Displacement of [3H]CGP-12177 from human beta1-adrenergic receptor at 10 uM relative to control; how it was run: as §1
Sequence of Beta-1 adrenergic receptor (Homo sapiens) (P08588 whole entry, looked up): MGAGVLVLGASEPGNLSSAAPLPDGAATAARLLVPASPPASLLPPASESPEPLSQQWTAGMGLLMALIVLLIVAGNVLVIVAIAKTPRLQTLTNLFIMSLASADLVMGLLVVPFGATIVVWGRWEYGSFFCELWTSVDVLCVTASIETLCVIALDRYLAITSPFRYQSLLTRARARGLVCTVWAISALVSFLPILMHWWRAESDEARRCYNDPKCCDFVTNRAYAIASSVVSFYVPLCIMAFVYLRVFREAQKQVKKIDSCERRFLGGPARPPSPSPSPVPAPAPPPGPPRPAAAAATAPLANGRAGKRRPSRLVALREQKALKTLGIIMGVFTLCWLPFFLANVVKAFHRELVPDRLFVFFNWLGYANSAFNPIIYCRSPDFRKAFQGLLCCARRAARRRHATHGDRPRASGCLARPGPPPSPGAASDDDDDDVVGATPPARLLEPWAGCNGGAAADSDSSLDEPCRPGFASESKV

Rattus norvegicus = experiment: Toxicity in rat assessed as effect on locomotion at 20 mg/kg, po after 60 mins by spontaneous locomotor test; format: organism-based; design: dose 20 mg/kg, route oral; conditions: in vivo, 1 h
How it was run: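 Rats dosed orally at 20 mg/kg, with vehicle and venlafaxine 30 mg/kg PO as controls; 60 min later placed singly in novel 40×40×50 cm cages under dim light with sound attenuation; activity recorded automatically in 5 min bins over 30 min; mean ± SEM.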

[17] = target: Melanocortin receptor 4 (Homo sapiens) (UniProt P32245); experiment: Displacement of [125I] NDP-alpha-MSH from human MC4 receptor at 10 uM relative to control; how it was run: as §1
Sequence of Melanocortin receptor 4 (Homo sapiens) (P32245 whole entry): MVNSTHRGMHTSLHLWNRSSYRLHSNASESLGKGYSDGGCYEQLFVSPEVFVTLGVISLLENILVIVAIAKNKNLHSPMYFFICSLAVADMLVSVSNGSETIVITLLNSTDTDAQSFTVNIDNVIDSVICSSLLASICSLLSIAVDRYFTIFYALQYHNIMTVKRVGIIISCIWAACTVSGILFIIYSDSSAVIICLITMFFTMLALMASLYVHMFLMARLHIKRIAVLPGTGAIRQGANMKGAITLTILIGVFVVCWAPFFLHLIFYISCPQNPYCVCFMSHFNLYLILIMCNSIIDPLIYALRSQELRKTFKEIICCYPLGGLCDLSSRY

Salmonella typhimurium [18] = experiment: Mutagenic activity in Salmonella typhimurium TA98 assessed as number of reversion mutation at 10 ug/plate; format: toxicity, organism-based; conditions: salmonella enterica subsp. enterica serovar typhimurium; how it was run: as §4
[19] = Oral bioavailability in Sprague-Dawley rat at 2 mg/kg; format: ADME, organism-based; conditions: in vivo
[20] = target: L-type calcium channel, verapamil binding site (Homo sapiens, UniProt O60840+Q01668+Q13698+Q13936); experiment: Inhibition of human L-type calcium channel verapamil binding site at 10 uM by [3H]D88 binding assay relative to control; how it was run: as §2
[21] = Drug uptake in Sprague-Dawley rat brain at 0.5 mg/kg ip after 2 hrs
Salmonella typhimurium [22] = experiment: Mutagenic activity in Salmonella typhimurium TA98 assessed as number of reversion mutation at 100 ug/plate; format: toxicity, organism-based; conditions: salmonella enterica subsp. enterica serovar typhimurium; how it was run: as §4
[23] = Ratio of drug level in Sprague-Dawley rat brain to plasma at 0.5 mg/kg iv after 4 hrs; format: ADME, organism-based; design: dose 0.5 mg/kg, route intravenous; conditions: read-out: BPR
[24] = Elimination half life in Sprague-Dawley rat at 2 mg/kg, po; format: ADME, organism-based; design: dose 2 mg/kg, route oral; conditions: in vivo, read-out: beta t1/2 (converted)
[25] = Cmax in Sprague-Dawley rat at 0.5 mg/kg, iv; format: ADME, organism-based; design: dose 0.5 mg/kg, route intravenous; conditions: in vivo; how it was run: as §3
[26] = target: Histamine H2 receptor (Homo sapiens) (UniProt P25021); experiment: Displacement of [125I]APT from human histamine H2 receptor at 10 uM relative to control; how it was run: as §1
Sequence of Histamine H2 receptor (Homo sapiens) (P25021 whole entry): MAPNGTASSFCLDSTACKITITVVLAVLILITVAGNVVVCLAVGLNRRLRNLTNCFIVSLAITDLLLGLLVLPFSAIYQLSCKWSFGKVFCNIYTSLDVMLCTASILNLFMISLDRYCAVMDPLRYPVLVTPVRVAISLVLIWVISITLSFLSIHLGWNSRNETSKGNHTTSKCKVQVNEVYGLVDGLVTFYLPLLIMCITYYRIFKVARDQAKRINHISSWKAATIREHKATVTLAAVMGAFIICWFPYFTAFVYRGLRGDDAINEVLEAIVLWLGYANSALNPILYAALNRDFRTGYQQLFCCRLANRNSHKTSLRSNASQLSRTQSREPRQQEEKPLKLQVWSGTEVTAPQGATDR

[27] = target: Mu-type opioid receptor (Homo sapiens) (UniProt P35372); experiment: Displacement of […] from human mu opioid receptor at 10 uM relative to control; how it was run: as §1
Sequence of Mu-type opioid receptor (Homo sapiens) (P35372 whole entry): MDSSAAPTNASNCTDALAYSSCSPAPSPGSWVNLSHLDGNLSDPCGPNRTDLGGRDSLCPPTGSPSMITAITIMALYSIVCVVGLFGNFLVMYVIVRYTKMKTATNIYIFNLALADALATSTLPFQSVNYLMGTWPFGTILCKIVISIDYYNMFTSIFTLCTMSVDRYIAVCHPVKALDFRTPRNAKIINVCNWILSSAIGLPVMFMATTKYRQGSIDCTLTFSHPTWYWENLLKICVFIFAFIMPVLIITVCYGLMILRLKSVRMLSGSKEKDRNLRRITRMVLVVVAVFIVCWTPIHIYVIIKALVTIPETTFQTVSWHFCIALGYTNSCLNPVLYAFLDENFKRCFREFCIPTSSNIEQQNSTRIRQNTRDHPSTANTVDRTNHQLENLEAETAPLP

[28] = AUC (0 to time) in Sprague-Dawley rat at 2 mg/kg, po; format: ADME, organism-based; design: dose 2 mg/kg, route oral; conditions: plasma; how it was run: as §3
Salmonella typhimurium [29] = experiment: Mutagenic activity in Salmonella typhimurium TA100 assessed as number of reversion mutation at 10 ug/plate; format: toxicity, organism-based; conditions: salmonella enterica subsp. enterica serovar typhimurium; how it was run: as §4
[30] = Drug uptake in Sprague-Dawley rat brain at 0.5 mg/kg ip after 1 hrs
Salmonella typhimurium [31] = experiment: Mutagenic activity in Salmonella typhimurium TA98 assessed as number of reversion mutation at 300 ug/plate; format: toxicity, organism-based; conditions: salmonella enterica subsp. enterica serovar typhimurium; how it was run: as §4
[32] = target: Type-1 angiotensin II receptor (Homo sapiens) (UniProt P30556); experiment: Displacement of [125I][Sar1,Ile8]-ATII from human angiotensin AT1 receptor at 10 uM relative to control; how it was run: as §1
Sequence of Type-1 angiotensin II receptor (Homo sapiens) (P30556 whole entry): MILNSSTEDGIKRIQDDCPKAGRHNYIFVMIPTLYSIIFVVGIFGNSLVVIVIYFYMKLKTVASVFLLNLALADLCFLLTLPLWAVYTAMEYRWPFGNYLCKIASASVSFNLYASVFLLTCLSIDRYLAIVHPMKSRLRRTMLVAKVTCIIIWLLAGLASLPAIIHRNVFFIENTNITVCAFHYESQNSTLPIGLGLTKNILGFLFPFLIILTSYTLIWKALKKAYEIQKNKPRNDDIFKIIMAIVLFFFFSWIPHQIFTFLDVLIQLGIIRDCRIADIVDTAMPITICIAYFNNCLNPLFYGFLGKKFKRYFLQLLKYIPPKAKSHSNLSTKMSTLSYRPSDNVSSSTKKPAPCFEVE

[33] = target: B2 bradykinin receptor (Homo sapiens) (UniProt P30411); experiment: Displacement of [3H]bradykinin from human bradykinin B2 receptor at 10 uM relative to control; how it was run: as §2
Sequence of B2 bradykinin receptor (Homo sapiens) (P30411 whole entry): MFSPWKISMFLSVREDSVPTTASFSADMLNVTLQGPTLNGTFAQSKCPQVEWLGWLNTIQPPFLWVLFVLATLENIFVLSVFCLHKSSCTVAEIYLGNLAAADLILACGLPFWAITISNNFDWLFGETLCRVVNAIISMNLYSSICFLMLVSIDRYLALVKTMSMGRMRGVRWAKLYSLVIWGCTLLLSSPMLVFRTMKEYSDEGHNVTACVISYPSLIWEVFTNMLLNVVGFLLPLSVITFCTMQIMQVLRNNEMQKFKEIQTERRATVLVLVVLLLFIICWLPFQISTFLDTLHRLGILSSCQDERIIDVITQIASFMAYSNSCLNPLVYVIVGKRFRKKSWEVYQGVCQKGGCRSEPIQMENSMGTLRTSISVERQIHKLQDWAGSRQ

Sequence of Neuromedin-K receptor (Homo sapiens) (P29371 whole entry): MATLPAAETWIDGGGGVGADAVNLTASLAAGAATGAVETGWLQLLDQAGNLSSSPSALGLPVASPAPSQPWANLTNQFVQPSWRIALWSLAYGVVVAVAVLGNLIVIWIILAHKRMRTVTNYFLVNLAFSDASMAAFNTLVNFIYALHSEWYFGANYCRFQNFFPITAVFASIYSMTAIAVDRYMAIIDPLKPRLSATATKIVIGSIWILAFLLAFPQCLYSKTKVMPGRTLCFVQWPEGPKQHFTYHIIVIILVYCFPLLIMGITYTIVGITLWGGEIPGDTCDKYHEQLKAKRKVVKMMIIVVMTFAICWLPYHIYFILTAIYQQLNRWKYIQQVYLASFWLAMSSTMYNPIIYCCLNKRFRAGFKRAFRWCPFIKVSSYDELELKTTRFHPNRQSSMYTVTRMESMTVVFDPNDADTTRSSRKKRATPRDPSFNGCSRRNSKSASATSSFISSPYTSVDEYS

CN(C)CCC(c1ccc(Cl)c(Cl)c1)N1CCOCC1 (centres undefined) showed an inhibition [1] of -0.5%, a Kp at 1 h [2] of 12.7 and an inhibition [3] of 20.6%. The inhibition (Homo sapiens [4]) was -3.8%, the AUC(0-inf) [5] was 80 ng·h/mL and the inhibition [6] was 8.9%. It also gave an Activity (Salmonella typhimurium [7]) of 33, an Activity (Salmonella typhimurium [8]) of 87 and a concentration at 1 h [9] of 33.5 ng/mL. For the same molecule, the concentration at 0.08 h [10] was 48.5 ng/mL, the inhibition [11] was 22.1% and the inhibition (Homo sapiens [12]) was 40.1%. The inhibition [13] was 0.9%, the Kp at 0.25 h [14] was 22 and the inhibition [15] was 4.9%. The inhibition [16] was 11%, the Activity (Rattus norvegicus) was “Non-toxic” and the inhibition [17] was 0.8%. It also gave an Activity (Salmonella typhimurium [18]) of 32, a bioavailability [19] of 19.4% and an inhibition at 10 µM [20] of 41.8%. The concentration at 2 h [21] was 178 ng/mL, the Activity (Salmonella typhimurium [22]) was 41 and the Kp at 4 h [23] was 11.4. It also gave a half-life [24] of 4.5 h, a Cmax [25] of 48.5 ng/mL and an inhibition [26] of -8%. The inhibition [27] was 39.7%, the AUC [28] was 61 ng·h/mL and the Activity (Salmonella typhimurium [29]) was 75. The concentration at 1 h [30] was 425 ng/mL, the Activity (Salmonella typhimurium [31]) was 30 and the inhibition [32] was -9.5%. For the same molecule, the inhibition [33] was -3.8%.
